The values below come from publication PMC9727339 (Asian Pacific Journal of Cancer Prevention : APJCP, 2022).

Each structure is given as a SMILES string. Several values for one entry are separate records, joined by “and”; a condition that tells them apart may be missing. Identical values can stand only once. Like-named read-outs stand apart in the source and are kept apart here.

In series [1] the test system is breast carcinoma T47D cell line. Briefly: Antiproliferation, sulforhodamine B colorimetric bioassay, T47D. It is filed as cell-based. Conditions: read-out: Cytotoxicity (as of %Control) IC50, T47D, 72 h incubations, SRB, mean ± SD, n = 3-4.
Series [2] relates to skin melanoma A375.s2 cell line. Briefly: Antiproliferation, sulforhodamine B colorimetric bioassay, A375.s2. It is filed as cell-based. As to conditions: read-out: Cytotoxicity (as of %Control) IC50, A375.s2; 72 h incubations, SRB; mean ± SD, n = 3-4.
Series [3] concerns normal periodontal ligament fibroblasts (PDL). Briefly: Cytotoxicity in normal periodontal ligament fibroblasts. It is filed as cell-based. The method, boiled down:
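Normal periodontal ligament fibroblasts exposed to test compound for 72 h. […] Selectivity index is the compound's IC50 on PDL divided by its IC50 on a given cancer cell line.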

In series [4] the test system is breast carcinoma MCF7 cell line. Briefly: Antiproliferation, sulforhodamine B colorimetric bioassay, MCF7. As to conditions: read-out: Cytotoxicity (as of %Control) IC50, MCF7, 72 h incubations, SRB, mean ± SD, n = 3-4. The format is cell-based.
A short description of series [5]: DPPH radical scavenging, 96-well colorimetric assay. It is filed as biochemical. As to conditions: read-out: DPPH radical scavenging IC50 value; 30 minutes incubations; mean ± SD, n = 3. (The DPPH test is a chemical assay of radical scavenging.)
The test system of series [6] is Nitric oxide synthase / NO in LPS prompted RAW264.7 macrophages. It is filed as cell-based. As to conditions: mean ± SD, n = 3.

In the case of `N.N.[Cl][Pt][Cl]` [Cisplatin, cisplatin], the IC50 is 45.1 ± 7.84 µM in series [1]; 45.2 µM and 45 µM in series [1] (listed as cisplatin); 0.7 ± 0.1 µM in series [2]; 0.71 ± 0.13 µM in series [3] (read-out: IC50 PDL Fibro, 72h incubations, mean ± SD, n = 3); 92.6 ± 12.5 µM in series [4]; 92.6 µM in series [4] (listed as cisplatin). Further, the “IC50 PDL Fibro” value in series [3] (72h incubations, mean ± SD, n = 3) was “(0.21 ± 0.04) µg/mL”.

Take `O=C1O[C@H]([C@@H](O)CO)C(O)=C1O` [Ascorbic acid, ascorbic acid]: the IC50 in series [5] came out at 3.37 µM.

With `COc1ccc2c(c1)c(CC(=O)O)c(C)n2C(=O)c1ccc(Cl)cc1` [Indomethacin, indomethacin], the IC50 was 55.1 µM and 26.9 µg/mL in series [6] (Mus musculus, RAW264.7, 24 h, read-out: NOS- IC50 value (NO scavenging/antiinflammation), LPS prompted RAW264.7, 24h incubations, Griess assay); 55.1 ± 2.25 µM in series [6] (read-out: NOS- IC50 value (NO scavenging/antiinflammation), LPS prompted RAW264.7, 24h incubations, Griess assay).
